Measured values: paper PMC8230583 (Polymer Chemistry, 2021)

Experiment: Critical aggregation concentration by Nile Red fluorimetry
Type: physicochemical
Conditions: ratio of CAC in water to CAC in 150 mM NaCl
Summary of the method: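 Each compound was dissolved in water or 0.15 M NaCl with mild shaking or sonication, and stocks were equilibrated overnight at room temperature. Diluted samples (pH 4.0–5.5) were equilibrated ≥3 h at room temperature. Nile Red was added from a 1 mg ml−1 acetone stock and samples equilibrated 30 min more. Emission (575–740 nm, excitation 550 nm) was recorded to follow the shift of the Nile Red maximum.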

CAC in the presence of salt, times lower than in pure water: 1.2 times
Substance: FDFF
